From ChEMBL document CHEMBL1938282 (J Med Chem, 2011)

Experiments:
Bos taurus = organism: Bos taurus; assay: Selectivity index, ratio of Ki for bovine MAOB to Ki for bovine MAOA
Summary of the method: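 Selectivity was calculated as Ki(MAO-B)/Ki(MAO-A). Each Ki came from a Dixon plot of kynuramine deamination by beef brain mitochondria, with 1 μM clorgyline present for MAO-B or 1 μM L-deprenyl for MAO-A, read fluorimetrically.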

[1] = biological target: T1, Amine oxidase [flavin-containing] B (Bos taurus, UniProt P56560); assay: Inhibition of bovine brain MAOB using kynuramine as a substrate after 30 mins by spectrofluorometric method
T1 sequence (P56560 whole entry): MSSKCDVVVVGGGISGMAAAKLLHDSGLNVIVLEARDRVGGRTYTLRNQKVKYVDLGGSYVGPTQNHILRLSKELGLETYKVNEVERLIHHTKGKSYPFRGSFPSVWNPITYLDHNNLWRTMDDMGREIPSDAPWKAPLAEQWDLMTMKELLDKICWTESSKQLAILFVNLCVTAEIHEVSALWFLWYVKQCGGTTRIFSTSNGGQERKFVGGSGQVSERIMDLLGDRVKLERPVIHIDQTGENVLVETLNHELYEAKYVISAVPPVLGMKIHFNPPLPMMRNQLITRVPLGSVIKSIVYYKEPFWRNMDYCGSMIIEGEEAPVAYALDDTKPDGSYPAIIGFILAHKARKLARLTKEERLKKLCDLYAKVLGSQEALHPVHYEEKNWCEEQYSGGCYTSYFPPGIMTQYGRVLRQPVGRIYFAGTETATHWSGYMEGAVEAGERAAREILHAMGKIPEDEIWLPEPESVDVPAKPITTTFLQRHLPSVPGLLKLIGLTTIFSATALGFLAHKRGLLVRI
Summary of the method: (§1)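 Mitochondria isolated from beef brain were pretreated for 30 min at 38 °C with 1 μM L-deprenyl to isolate MAO-A, or with 1 μM clorgyline to isolate MAO-B. Compounds in DMSO were preincubated for 30 min at 38 °C in potassium phosphate buffer at pH 7.4. Kynuramine was then added at four concentrations (5 μM–0.1 mM final) for 30 min.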

[2] = biological target: T2, Amine oxidase [flavin-containing] A (Bos taurus, UniProt P21398); assay: Inhibition of bovine brain MAOA using kynuramine as a substrate after 30 mins by spectrofluorometric method; summary of the method: as §1
T2 sequence (P21398 whole entry): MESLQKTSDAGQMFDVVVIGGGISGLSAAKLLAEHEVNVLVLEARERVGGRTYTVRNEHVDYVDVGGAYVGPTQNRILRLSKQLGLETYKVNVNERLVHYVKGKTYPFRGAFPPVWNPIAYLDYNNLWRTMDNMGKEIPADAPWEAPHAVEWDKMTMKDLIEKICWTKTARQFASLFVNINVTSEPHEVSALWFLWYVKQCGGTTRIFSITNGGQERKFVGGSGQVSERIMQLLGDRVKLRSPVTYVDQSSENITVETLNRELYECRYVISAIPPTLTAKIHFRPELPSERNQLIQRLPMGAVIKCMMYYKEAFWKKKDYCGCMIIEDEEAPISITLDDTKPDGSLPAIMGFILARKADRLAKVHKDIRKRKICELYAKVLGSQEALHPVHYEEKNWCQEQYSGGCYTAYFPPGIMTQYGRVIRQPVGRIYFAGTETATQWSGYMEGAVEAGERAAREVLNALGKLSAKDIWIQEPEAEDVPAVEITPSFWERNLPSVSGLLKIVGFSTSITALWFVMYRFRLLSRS

Compound | Ratio Ki (Bos taurus) | Ki [1] | Ki [2]
CCn1ccc(N2C[C@H](CNC)OC2=O)c1 | 225 | 18000 nM | 80 nM
Cn1ccc(N2C[C@H](CO)OC2=O)c1 | > 10 | > 10000 nM | 1000 nM
C=CCn1ccc(N2C[C@H](COC)OC2=O)c1 | 200000 | 200000 nM | 1 nM
Cn1ccc(N2C[C@H](CN)OC2=O)c1 | 18000 | 180000 nM | 10 nM
C=CCn1ccc(N2C[C@H](CN=[N+]=[N-])OC2=O)c1 | 25000 | 100000 nM | 4 nM
C=CCn1ccc(N2C[C@H](CO)OC2=O)c1 | 1790 | 625000 nM | 350 nM
CNC[C@H]1CN(c2ccn(C)c2)C(=O)O1 | > 14300 | > 100000 nM | 7 nM
CCn1ccc(N2C[C@H](CN=[N+]=[N-])OC2=O)c1 | 25000 | 20000 nM | 0.8 nM
CCn1ccc(N2C[C@H](COC)OC2=O)c1 | 2170 | 1300 nM | 0.6 nM
C=CCn1ccc(N2C[C@H](CN)OC2=O)c1 | 11 | 8000 nM | 700 nM
Cn1ccc(N2C[C@H](CN=[N+]=[N-])OC2=O)c1 | 1800 | 360000 nM | 200 nM
COC[C@H]1CN(c2ccc(OCC[C@@H](O)C(F)(F)F)cc2)C(=O)O1 [BEFLOXATONE] | 88 | 220 nM | 2.5 nM
C=CCn1ccc(N2C[C@H](CNC)OC2=O)c1 | 20 | 2000 nM | 100 nM
COC[C@H]1CN(c2ccn(C)c2)C(=O)O1 | 567 | 170000 nM | 300 nM
CCn1ccc(N2C[C@H](CN)OC2=O)c1 | 192 | 25000 nM | 130 nM
CCn1ccc(N2C[C@H](CO)OC2=O)c1 | 100 | 300 nM | 3 nM
